According to ChEMBL document CHEMBL1145397, “Structure-activity relationships of a series of analogs of the endozepine octadecaneuropeptide (ODN(11)(-)(18)) on neurosteroid biosynthesis by hypothalamic explants” (2007):
Calls of active or inactive are those of the source. The rule behind the calls is not given here.

Key:
Hypothalamus [1] = assay: Effect on neurosteroid biosynthesis assessed as conversion of [3H]pregnenolone to 17-Hydroxypregnenolone in frog hyphalamic explats at 1 uM after 2 hrs relative to control; type: functional, Pelophylax lessonae
Outline: (§1)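 Frog hypothalamic explants, preincubated 15 min in HEPES/bicarbonate Ringer's (glucose, BSA, 95% O2/5% CO2, pH 7.4), then incubated 2 h at 24 °C with 10^-6 M [3H]pregnenolone in 4% propylene glycol, with or without peptide. Reaction stopped with trichloroacetic acid; steroids extracted in dichloromethane and resolved by RP-HPLC radioactivity profiles. Values are % of steroid formed without peptide, mean ± SEM of independent experiments.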

Hypothalamus [2] = assay: Effect on neurosteroid biosynthesis assessed as conversion of [3H]pregnenolone to progesterone in frog hyphalamic explats at 1 uM after 2 hrs relative control; type: functional, Pelophylax lessonae; outline: as §1
Hypothalamus [3] = assay: Effect on neurosteroid biosynthesis in frog hyphalamic explats at 1 uM after 2 hrs in presence of CBR antagonist flumazenil; type: functional, tissue-based; conditions: Pelophylax lessonae; outline: as §1
Hypothalamus [4] = assay: Effect on neurosteroid biosynthesis assessed as conversion of [3H]pregnenolone to 17-Hydroxypregnenolone in frog hyphalamic explats at 10 uM after 2 hrs relative to control; type: functional, Pelophylax lessonae; outline: as §1
Hypothalamus [5] = assay: Effect on neurosteroid biosynthesis assessed as conversion of [3H]pregnenolone to progesterone in frog hyphalamic explats at 10 uM after 2 hrs relative control; type: functional, Pelophylax lessonae; outline: as §1

Row | Molecule | Activity (Hypothalamus [1]) | Activity (Hypothalamus [2]) | Activity (Hypothalamus [3]) | Activity (Hypothalamus [4]) | Activity (Hypothalamus [5])
1 | H-RAGLLDLK-OH | 405% | 265.2% |  |  | 
2 | H-LLDLK-OH | 103.6% | 103.8% |  |  | 
3 | H-PGLLDLK-OH [PGLLDLK] | 400.2% | 282.1% |  |  | 
4 | H-RPGALDLK-OH | 97.1% | 104.7% |  |  | 
5 | H-RPGLLALK-OH | 103.6% | 100.4% |  |  | 
6 | H-RPGLLDAK-OH | 99.5% | 103.2% |  |  | 
7 | H-APGLLDLK-OH [APGLLDLK] | 402.7% | 276.5% |  |  | 
8 | H-RPGLL-OH | 97.1% | 99.6% |  |  | 
9 | H-RPGLLDLK-OH | 410.5% | 281.7% | inactive |  | 
10 | H-PGLLDL-OH | 117.5% | 137% |  |  | 
11 | H-RPGLLDLA-OH | 126% | 137% |  |  | 
12 | H-RPGLLD-OH | 98.2% | 98.6% |  |  | 
13 | H-QATVGDVNTDRPGLLDLK-OH [QATVGDVNTDRPGLLDLK] | 465.3% | 382.7% |  |  | 
14 | H-GLLDL-OH | 98.9% | 116.5% |  |  | 
15 | H-PGLLD-OH | 101.3% | 101.4% |  |  | 
16 | CC(C)C[C@@H]1NC(=O)CNC(=O)[C@@H]2CCCN2C(=O)[C@H](CCCNC(=N)N)NC(=O)[C@H](CCCCN)NC(=O)[C@H](CC(C)C)NC(=O)[C@H](CC(=O)O)NC(=O)[C@H](CC(C)C)NC1=O | 246.9% | 271.9% |  |  | 
17 | H-RPGLADLK-OH | 92.8% | 108.5% |  |  | 
18 | H-RPALLDLK-OH | 126% | 99% |  |  | 
19 | H-GLLDLK-OH | 366.6% | 266.6% |  |  | 
20 | CC(C)C[C@@H]1NC(=O)CNC(=O)[C@@H]2CCCN2C(=O)[C@H](CCCNC(=N)N)NC(=O)[C@H](CCCCN)NC(=O)[C@H](CC(C)C)NC(=O)[C@H](CC(=O)O)NC(=O)[C@@H](CC(C)C)NC1=O |  |  |  | 99.9% | 99.7%
21 | H-RPGLLDL-OH | 131.5% | 136.6% |  |  | 
22 | CC(C)C[C@@H]1NC(=O)CNC(=O)[C@H]2CCCN2C(=O)[C@H](CCCNC(=N)N)NC(=O)[C@H](CCCCN)NC(=O)[C@H](CC(C)C)NC(=O)[C@H](CC(=O)O)NC(=O)[C@@H](CC(C)C)NC1=O |  |  | inactive |  | 
